Laboratory results reported in ChEMBL document CHEMBL4689842, “EUbOPEN Chemogenomics Library wave 1” (2021).
“And” between values parts separate entries of the source, which are not always exact repeats. Identical values can stand only once.

Columns and labels:
Type in all cases: toxicity, cell-based
HEK-293T = assay: Incucyte cell viability with HEK293T; conditions: human, 10 µM, compound concentration 10 uM; also: filed as whole numbers so only -1 and 0 and 1 occur
Fibroblast [1] = assay: Multiplex assay against human fibroblast
Method in brief: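 Cells stained live at seeding with Hoechst33342, BioTracker Green Microtubule Cytoskeleton Dye, MitoTracker Red and Annexin V Alexa Fluor 680 were imaged on a CQ1 microscope at 37°C and 5% CO2 after compound addition. Their classification by CellPathfinder machine-learning gating ran from Hoechst high-intensity objects versus normal cells, to healthy, pyknosed or fragmented nuclei among normal cells, to mitotic or apoptotic among pyknosed cells. Tubulin, mitochondrial-mass and membrane-permeability phenotypes are per cents of healthy-nucleus cells.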

U2OS = assay: Incucyte cell viability with U2OS; conditions: human, 10 µM, compound concentration 10 uM; also: filed as whole numbers so only -1 and 0 and 1 occur
Fibroblast [2] = assay: Incucyte cell viability with human fibroblast; conditions: 10 µM, compound concentration 10 uM; also: filed as whole numbers so only -1 and 0 and 1 occur
[3] = 0 h, replicate number 1, timepoint 0 hours
[4] = 6 h, replicate number 1, timepoint 6 hours
[5] = 12 h, replicate number 1, timepoint 12 hours
[6] = 18 h, replicate number 1, timepoint 18 hours
[7] = 24 h, replicate number 1, timepoint 24 hours
[8] = 12 h, 1 µM, compound concentration 1 uM, replicate 1
[9] = 12 h, 1 µM, compound concentration 1 uM, replicate 2
[10] = 12 h, 10 µM, compound concentration 10 uM, replicate 1
[11] = 12 h, 10 µM, compound concentration 10 uM, replicate 2
[12] = 24 h, 1 µM, compound concentration 1 uM, replicate 1
[13] = 24 h, 1 µM, compound concentration 1 uM, replicate 2
[14] = 24 h, 10 µM, compound concentration 10 uM, replicate 1
[15] = 24 h, 10 µM, compound concentration 10 uM, replicate 2
[16] = 48 h, 1 µM, compound concentration 1 uM, replicate 1
[17] = 48 h, 1 µM, compound concentration 1 uM, replicate 2
[18] = 48 h, 10 µM, compound concentration 10 uM, replicate 1
[19] = 48 h, 10 µM, compound concentration 10 uM, replicate 2

## CS(=O)(=O)N1CCCC(NC(=O)[C@H](CCC2CCCCC2)NC(=O)c2ccc(CNC(=O)c3cnc4ccccn34)cc2)C1 (stereo partly specified) [SR-302]
HEK-293T; [3]
  Growth Rate: 0
HEK-293T; [4]
  Growth Rate: 0
HEK-293T; [5]
  Growth Rate: 0
HEK-293T; [6]
  Growth Rate: 0
HEK-293T; [7]
  Growth Rate: 0
Fibroblast [1]; [8]
  Population Apoptotic (%): 63% [middle of 4 runs]
  Population Fragmented Nuclei (%): 16% and 17% and 20%
  Population Healthy Nuclei (%): 42% [middle of 4 runs]
  Population Hoechst High Intensity Objects (%): 15% [middle of 4 runs]
  Population Membrane Permeable-Phenotype (%): 31% and 23%
  Population Mitochondria Different-Phenotype (%): 10% [middle of 4 runs]
  Population Mitotic Cells (%): 42% [middle of 4 runs]
  Population Normal (%): 85% and 84% and 80% and 87%
  Population Pyknosed Nuclei (%): 55% and 40% and 41%
Fibroblast [1]; [9]
  Population Apoptotic (%): 40% and 33% and 20%
  Population Healthy Nuclei (%): 81% [middle of 4 runs]
  Population Membrane Permeable-Phenotype (%): 0% and 7% and 2%
  Population Mitochondria Different-Phenotype (%): 6% and 7% and 9%
  Population Mitotic Cells (%): 60% and 66% and 80%
  Population Normal (%): 75% and 93% and 83% and 97%
  Population Pyknosed Nuclei (%): 12% [middle of 4 runs]
  Total Cell Count: 84 and 98 and 59
Fibroblast [1]; [10]
  Population Apoptotic (%): 56% [middle of 4 runs]
  Population Fragmented Nuclei (%): 26% [middle of 4 runs]
  Population Healthy Nuclei (%): 20% and 32% and 52%
  Population Hoechst High Intensity Objects (%): 11% and 19% and 9%
  Population Membrane Permeable-Phenotype (%): 20% [middle of 4 runs]
  Population Mitotic Cells (%): 48% [middle of 4 runs]
  Population Normal (%): 88% and 80% and 91%
  Population Pyknosed Nuclei (%): 51% [middle of 4 runs]
  Population Tubulin-Different-Phenotype (%): 86% [middle of 4 runs]
  Total Cell Count: 137 [middle of 4 runs]
Fibroblast [1]; [11]
  Population Apoptotic (%): 71% [middle of 4 runs]
  Population Healthy Nuclei (%): 34% and 80% and 83%
  Population Membrane Permeable-Phenotype (%): 18% and 23% and 11%
  Population Normal (%): 66% and 92% and 93% and 96%
  Population Pyknosed Nuclei (%): 17% and 7% and 9%
  Population Tubulin-Different-Phenotype (%): 91% [middle of 4 runs]
  Total Cell Count: 77 [middle of 4 runs]
Fibroblast [1]; [12]
  Population Apoptotic (%): 72% [middle of 4 runs]
  Population Fragmented Nuclei (%): 25% [middle of 4 runs]
  Population Healthy Nuclei (%): 51% [middle of 4 runs]
  Population Hoechst High Intensity Objects (%): 17% [middle of 4 runs]
  Population Mitochondria Different-Phenotype (%): 7% [middle of 4 runs]
  Population Mitotic Cells (%): 40% [middle of 4 runs]
  Population Normal (%): 85% and 77% and 82% and 83%
  Population Pyknosed Nuclei (%): 28% [middle of 4 runs]
Fibroblast [1]; [13]
  Population Membrane Permeable-Phenotype (%): 0% and 5% and 1%
  Population Mitochondria Different-Phenotype (%): 6% and 8% and 4%
  Population Mitotic Cells (%): 66% [middle of 4 runs]
  Population Normal (%): 76% and 95%
  Total Cell Count: 97 [middle of 4 runs]
Fibroblast [1]; [14]
  Population Apoptotic (%): 57% [middle of 4 runs]
  Population Fragmented Nuclei (%): 24% [middle of 4 runs]
  Population Healthy Nuclei (%): 37% and 27% and 59%
  Population Hoechst High Intensity Objects (%): 10% [middle of 4 runs]
  Population Mitotic Cells (%): 51% [middle of 4 runs]
  Population Normal (%): 100% and 89% and 80% and 92%
  Population Pyknosed Nuclei (%): 51% [middle of 4 runs]
  Population Tubulin-Different-Phenotype (%): 82% [middle of 4 runs]
Fibroblast [1]; [15]
  Population Apoptotic (%): 55% [middle of 4 runs]
  Population Membrane Permeable-Phenotype (%): 16% [middle of 4 runs]
  Population Mitochondria Different-Phenotype (%): 75% [middle of 4 runs]
  Population Mitotic Cells (%): 45% [middle of 4 runs]
  Population Normal (%): 62% and 88% and 95% and 94%
  Population Pyknosed Nuclei (%): 24% and 15% and 13%
  Population Tubulin-Different-Phenotype (%): 72% [middle of 4 runs]
  Total Cell Count: 88 [middle of 4 runs]
Fibroblast [1]; [16]
  Population Apoptotic (%): 58% and 70% and 55%
  Population Fragmented Nuclei (%): 42% and 31% and 22%
  Population Healthy Nuclei (%): 40% and 46% and 52%
  Population Hoechst High Intensity Objects (%): 18% and 24% and 20%
  Population Membrane Permeable-Phenotype (%): 14% and 36% and 20%
  Population Mitochondria Different-Phenotype (%): 7% and 13% and 5%
  Population Mitotic Cells (%): 41% and 30% and 44%
  Population Normal (%): 81% and 75% and 79%
  Population Pyknosed Nuclei (%): 17% and 21% and 24%
  Population Tubulin-Different-Phenotype (%): 42% and 59% and 28%
  Total Cell Count: 86 and 62 and 93
Fibroblast [1]; [17]
  Population Fragmented Nuclei (%): 19% and 14% and 23%
  Population Healthy Nuclei (%): 79% and 82% and 72%
  Population Hoechst High Intensity Objects (%): 13% and 8% and 15%
  Population Membrane Permeable-Phenotype (%): 9% and 7%
  Population Mitochondria Different-Phenotype (%): 0% and 4%
  Population Normal (%): 86% and 91% and 84%
  Total Cell Count: 105 and 83 and 107
Fibroblast [1]; [18]
  Population Apoptotic (%): 53% and 87% and 50%
  Population Fragmented Nuclei (%): 31% and 64% and 30%
  Population Healthy Nuclei (%): 47% and 22% and 30%
  Population Hoechst High Intensity Objects (%): 27% and 36% and 28%
  Population Mitochondria Different-Phenotype (%): 33% and 50% and 53%
  Population Normal (%): 72% and 63% and 71%
  Population Tubulin-Different-Phenotype (%): 70% and 64% and 92%
  Total Cell Count: 87 and 97 and 118
Fibroblast [1]; [19]
  Population Apoptotic (%): 66% and 44%
  Population Fragmented Nuclei (%): 35% and 26% and 27%
  Population Healthy Nuclei (%): 60% and 65% and 62%
  Population Membrane Permeable-Phenotype (%): 7% and 5%
  Population Mitochondria Different-Phenotype (%): 37% and 45%
  Population Mitotic Cells (%): 33% and 55%
  Population Normal (%): 98% and 90%
  Population Pyknosed Nuclei (%): 4% and 7% and 10%
  Population Tubulin-Different-Phenotype (%): 91% and 93% and 96%
  Total Cell Count: 133 and 139
U2OS; [3]
  Growth Rate: 0
U2OS; [4]
  Growth Rate: 1
U2OS; 6 h, replicate number 2, timepoint 6 hours
  Growth Rate: 0
U2OS; [5]
  Growth Rate: 0
U2OS; [6]
  Growth Rate: 0
U2OS; 18 h, replicate number 2, timepoint 18 hours
  Growth Rate: 1
U2OS; [7]
  Growth Rate: 0
Fibroblast [2]; [3]
  Growth Rate: 0
Fibroblast [2]; [4]
  Growth Rate: 1
Fibroblast [2]; [5]
  Growth Rate: 0
Fibroblast [2]; [6]
  Growth Rate: 0
Fibroblast [2]; [7]
  Growth Rate: 0
